Here are results for 24 molecules from ChEMBL document CHEMBL1123559, “Inhibition of phenylethanolamine N-methyltransferase (PNMT) by aromatic hydroxy-substituted 1,2,3,4,-tetrahydroisoquinolines: further studies on the hydrophilic pocket of the aromatic ring binding region of the active site” (J Med Chem, 1987).

Usually Ki stands for a measure of affinity in units of concentration, obtained from inhibition or displacement. A word on the Km: it is the concentration of substrate that gives half-maximal velocity. The Vmax is the top rate of the reaction or transport when substrate is in excess.

The target of data set [1] is T1, Phenylethanolamine N-methyltransferase (Bos taurus, UniProt P10938).
T1 sequence (P10938 whole entry): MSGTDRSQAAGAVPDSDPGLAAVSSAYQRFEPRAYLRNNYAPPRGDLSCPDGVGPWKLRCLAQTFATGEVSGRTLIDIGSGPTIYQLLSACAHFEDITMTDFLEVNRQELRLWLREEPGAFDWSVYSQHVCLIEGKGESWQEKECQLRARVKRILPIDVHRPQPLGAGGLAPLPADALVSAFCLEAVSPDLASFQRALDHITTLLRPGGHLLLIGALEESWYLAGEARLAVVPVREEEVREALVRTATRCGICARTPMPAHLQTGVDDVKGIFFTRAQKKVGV
Nature of the data set: In vitro inhibition of bovine phenylethylamine N-methyl-transferase (PNMT) using radiochemical assay.

Data set [2] can be described thus: Ratio of Vmax to Km. Also noted: unit not given here.
Compound in data set [3]: COc1ccc2c(c1)C1CC2[C@H](N)C1
Briefly: (§1) In vitro inhibition of Phenylethylamine N-Methyltransferase (PNMT) using radiochemical assay. The method in brief:
(§2)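 Bovine adrenal PNMT, partially purified through isoelectric precipitation, was used with phenylethanolamine as the variable substrate. At least three inhibitor concentrations were tested, all below levels giving mixed kinetics. The mix held pH 8.0 phosphate, unlabeled AdoMet (10 μM stock) and [methyl-3H]AdoMet, run 30 min at 37 °C. After a borate quench, product was extracted into toluene/isoamyl alcohol and scintillation counted. Ki and mode came from 1/V vs 1/S plots.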

Compound in data set [4]: COc1ccc2c(c1)C1CCC2[C@@H]1N
The data set is described as §1. Put shortly: as §2

Compound in data set [5]: COc1cccc2c1C1CC2[C@H](N)C1
The description is as §1. Put shortly: as §2

Compound in data set [6]: N[C@@H]1CC2C[C@@H]1c1ccccc12
Described as §1. The method in brief: as §2

Compound in data set [7]: COc1ccc2c(c1)C1CC2[C@H](N)C1
Nature of the data set: (§3) In vitro inhibition of Phenylethylamine N-Methyltransferase (PNMT) using radiochemical assay expressed as Vmax.

Compound in data set [8]: COc1ccc2c(c1)C1CCC2[C@@H]1N
The description is as §3.

Compound in data set [9]: COc1cccc2c1C1CC2[C@H](N)C1
The description is as §3.

Compound in data set [10]: N[C@@H]1CC2CC1c1cc(O)c(O)cc12
The data set is described as §3.

In turn, `COc1ccc2c(c1)C1CCC2[C@@H]1N` (some centres undefined) yielded a Ki in [1] of 735 µM. Also, in data set [2], the Ratio came out at 0.08.
`COc1ccc2c(c1)C1CC2C[C@H]1N` (some centres undefined) came in with a Ki in data set [1] greater than 2000 µM.
For the molecule `N[C@@H]1CC2C[C@@H]1c1ccccc12`, in [2], the Ratio was determined as 0.01.
The molecule `COc1cccc2c1CCNC2` came in with a Ki in [1] of 550 µM.
The same measure, in the same setting: the result for `Oc1ccc2c(c1)CNCC2` reads 2.6 µM.
As for `Oc1cccc2c1CNCC2`, the inhibition constant (Ki) in data set [1] stood at 1080 µM.
In the case of `NC1C2CC[C@H]1c1ccccc12` (some centres undefined), in [2], the Ratio came out at 0.12.
For the molecule `COc1cccc2c1C1CC2[C@H](N)C1` (some centres undefined), in data set [1], the inhibitory constant (Ki) is greater than 2000 µM. The Ratio in [2] stood at 0.02.
Molecule `Oc1ccc2c(c1)CCNC2` came in with an inhibition constant (Ki) in [1] of 7.8 µM.
The molecule `N[C@@H]1CC2CC1c1cccc(O)c12` (some centres undefined) had a Ki in data set [1] greater than 10000 µM.
On to `COc1cccc2c1CNCC2`, for which affinity in [1] was put at a Ki of 3.8 µM.
The same measure, in the same setting: for `N[C@@H]1CC2CC1c1c(O)cccc12` (some centres undefined) the value was greater than 3000 µM; for `c1ccc2c(c1)CCNC2` [1,2,3,4-TETRAHYDROISOQUINOLINE], 10.3 µM.
The molecule `Oc1cc2c(cc1O)CNCC2` displayed a Ki in data set [1] of 5.7 µM.
In data set [1], `COc1cccc2c1C1CCC2[C@@H]1N` (some centres undefined) registered a Ki of 1100 µM.
The same measure, in the same setting: for `NS(=O)(=O)c1ccc2c(c1)CNCC2` the value was […].
The molecule `COc1ccc2c(c1)C1CC2[C@H](N)C1` (some centres undefined) had a Ki in data set [1] of 1260 µM. For the same molecule, in data set [2], the Ratio worked out at 0.01.
In the case of `N[C@@H]1CC2CC1c1cc(O)c(O)cc12` (some centres undefined), in data set [2], the Ratio stood at 0.06.
`COc1cccc2c1C1CC2C[C@H]1N` (some centres undefined) came in with a Ki in data set [1] greater than 2000 µM.
With `Oc1cccc2c1CCNC2`, in data set [1], the Ki was 90 µM.
Regarding `N[C@H]1C2CCC1c1cc(O)ccc12` (some centres undefined), in [1], the Ki stood at 108 µM.
The molecule `COc1ccc2c(c1)CNCC2` had a Ki in [1] of 20 µM.
The same measure, in the same setting: for `N[C@H]1C2CCC1c1c(O)cccc12` (some centres undefined) the value was greater than 4000 µM.

B1: Phenylethanolamine N-methyltransferase (Bos taurus), P10938 (protein)
chain: T1 sequence (P10938 whole entry)
As to B1, the Km in [3] turned out to be 602 µM; in data set [4], 294 µM; in data set [5], 970 µM; in [6], 392 µM. Moreover, the Vmax in [7] was 0.06 nmol/min/mg; in [8], 0.23 nmol/min/mg; in data set [9], 0.22 nmol/min/mg; in data set [10], 0.44 nmol/min/mg.
